Test results reported in ChEMBL document CHEMBL3244229, “Nonsteroidal antiinflammatory agents. 1. 5-Alkoxy-3-biphenylylacetic acids and related compounds as new potential antiinflammatory agenst” (J Med Chem, 1977).

Assays:
[1] = Acute toxicity in ip dosed ddY mouse measured after 168 hrs; format: organism-based; conditions: in vivo
Method in brief: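 Male ddY mice, four per group, given a single ip injection; deaths assessed 168 h after dosing. LD50 calculated by the method of Weil.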

Rattus norvegicus = assay: Antiinflammatory activity in Wistar rat assessed as inhibition of carrageenan-induced paw edema administered 30 mins prior challenge measured after 3 hrs; format: functional
Method in brief: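 Rats were dosed orally. Thirty minutes later, 1% carrageenan was injected subcutaneously into the plantar surface of the hind paw, and paw volume was remeasured 3 h afterward. Percent inhibition came from comparing the volume increase against a control group. ED50 (dose giving 50% inhibition) was derived from least-squares probit response vs log dose regression.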

Mus musculus = assay: Analgesic activity in ip dosed ddY mouse assessed as prevention of pseudoavoidance reflex co-administered with 5 mg/kg, sc morphine hydrochloride by tail pinch method; format: functional
Method in brief: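 Groups of eight male ddY mice (25–30 g) got the compound ip as a suspension in 0.5% CMC, together with a threshold dose of morphine hydrochloride (5 mg/kg sc). The read-out was prevention of pseudoavoidance reflexes (biting, squeaking, looking backward) after tail pinching with forceps. ED50 was calculated by the Litchfield–Wilcoxon method.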

Compound | LD50 at 168 h [1] | ED50 (Rattus norvegicus) | ED50 (Mus musculus)
COc1cc(CC(=O)O)cc(C(C)C)c1 | 1600 mg/kg | > 100 mg/kg | –
CCCCOc1cc(C)cc(CC(=O)O)c1 | 673 mg/kg | > 100 mg/kg | –
COc1cc(CC(=O)O)cc(C2CCCCC2)c1 | 564 mg/kg | > 100 mg/kg | –
COc1cc(CC(=O)O)cc(-c2ccc(F)cc2)c1 | 565 mg/kg | 50 mg/kg | –
COc1cc(CC(=O)O)cc(-c2ccc(Cl)cc2Cl)c1 | 336 mg/kg | 70 mg/kg | –
COc1cc(CC(=O)O)cc(-c2ccc(C)cc2)c1 | 566 mg/kg | > 100 mg/kg | –
Cc1cc(CC(=O)O)cc(OCC(C)C)c1 | 1000 mg/kg | > 100 mg/kg | –
COc1ccc(-c2cc(CC(=O)O)cc(OC)c2)cc1 | 636 mg/kg | > 100 mg/kg | 165 mg/kg
COc1cc(C)cc(CC(=O)O)c1 | 673 mg/kg | > 100 mg/kg | –
O=C(O)Cc1cc(O)cc(-c2ccc(Cl)cc2)c1 | 141 mg/kg | > 100 mg/kg | –
COc1cc(CC(=O)O)cc(-c2ccccc2)c1 | 566 mg/kg | 60 mg/kg | –
COC(=O)Cc1cc(O)cc(-c2ccc(Cl)cc2)c1 | > 1600 mg/kg | > 100 mg/kg | –
CCOc1cc(CC(=O)O)cc(-c2ccccc2)c1 | 400 mg/kg | > 100 mg/kg | –
CCCOc1cc(CC(=O)O)cc(-c2ccccc2)c1 | 475 mg/kg | > 100 mg/kg | –
CCCCOc1cc(CC(=O)O)cc(-c2ccccc2)c1 | > 1600 mg/kg | > 100 mg/kg | –
CC(C)COc1cc(CC(=O)O)cc(-c2ccccc2)c1 | 566 mg/kg | > 100 mg/kg | –
CCCCCOc1cc(CC(=O)O)cc(-c2ccccc2)c1 | 1130 mg/kg | > 100 mg/kg | –
CCOc1cc(CC(=O)O)cc(-c2ccc(Cl)cc2)c1 | 284 mg/kg | 51 mg/kg | –

Compound | LD50 at 168 h [1] | ED50 (Rattus norvegicus) | ED50 (Mus musculus)
CCCOc1cc(CC(=O)O)cc(-c2ccc(Cl)cc2)c1 | 400 mg/kg | 97 mg/kg | –
CCCCOc1cc(CC(=O)O)cc(-c2ccc(Cl)cc2)c1 | 237 mg/kg | > 100 mg/kg | –
CC(C)COc1cc(CC(=O)O)cc(-c2ccc(Cl)cc2)c1 | 139 mg/kg | > 100 mg/kg | –
CCCCCOc1cc(CC(=O)O)cc(-c2ccc(Cl)cc2)c1 | 475 mg/kg | > 100 mg/kg | –
CCOC(=O)Cc1cc(O)cc(-c2ccc(Cl)cc2)c1 | > 1600 mg/kg | > 100 mg/kg | –
COc1cc(CCO)cc(-c2ccc(Cl)cc2)c1 | 673 mg/kg | 47 mg/kg | –
COc1cc(CCC(=O)O)cc(-c2ccc(Cl)cc2)c1 | 284 mg/kg | > 100 mg/kg | –
COc1cc(CC(N)=O)cc(-c2ccc(Cl)cc2)c1 | > 1600 mg/kg | > 100 mg/kg | –
COc1cc(CC(=O)NO)cc(-c2ccc(Cl)cc2)c1 | > 1600 mg/kg | > 100 mg/kg | –
COC(=O)Cc1cc(OC)cc(-c2ccc(Cl)cc2)c1 | 1600 mg/kg | 35 mg/kg | –
CCOC(=O)Cc1cc(OC)cc(-c2ccc(Cl)cc2)c1 | 1130 mg/kg | 29 mg/kg | –
COC(=O)Cc1cc(OC(C)=O)cc(-c2ccc(Cl)cc2)c1 | > 1600 mg/kg | > 100 mg/kg | –
COC(=O)Cc1cc(OS(C)(=O)=O)cc(-c2ccc(Cl)cc2)c1 | 1130 mg/kg | > 100 mg/kg | –
COc1cc(C(=O)O)cc(-c2ccc(Cl)cc2)c1 | 1130 mg/kg | > 100 mg/kg | –
COc1cc(CC(=O)O)cc(-c2ccccc2Cl)c1 | 252 mg/kg | 39 mg/kg | 195 mg/kg
COc1cccc(CC(=O)O)c1 | 504 mg/kg | > 100 mg/kg | –
COc1cc(CC(=O)O)cc(-c2ccc(Cl)cc2)c1 | 570 mg/kg | 11 mg/kg | 38 mg/kg
CC(C)Cc1ccc(C(C)C(=O)O)cc1 (stereo unspecified) [IBUPROFEN] | 336 mg/kg | 25 mg/kg | 69 mg/kg
